Data on 1 molecule can be found in ChEMBL document CHEMBL4616681, “Discovery of 3-Pyridyl Isoindolin-1-one Derivatives as Potent, Selective, and Orally Active Aldosterone Synthase (CYP11B2) Inhibitors” (J Med Chem, 2020).

The nature of data set [1]: Dose normalized AUC in Wister-Han rat at 1 mg/kg, iv or 3 mg/kg, po administered as single dose by LC/MS-MS analysis. The format is ADME, organism-based. The settings on record: in vivo. The method in brief:
(§1)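 Male Wistar-Han rats, single dose. IV 1 mg/kg, compound at 0.5 mg/mL in NMP:saline 30/70 (v/v). Oral 3 mg/kg, 0.25 mg/mL in 2% Klucel with 0.1% Polysorbate 80. Three rats per time point. Heparinized blood taken at eight (iv) or seven (po) time points, plasma stored at -20 °C. Plasma levels by LC/MS-MS. Non-compartmental analysis.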

A short description of data set [2]: Free plasma concentration in cynomolgus monkey at 0.01 mg/kg. The format is ADME, organism-based, Macaca fascicularis. The settings on record: in vivo. The method in brief:
(§2)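 Cynomolgus monkeys, 2 per group, given single oral doses of 0.01, 0.1, 1 or 10 mg/kg as a suspension in hydroxyethylcellulose/polysorbate 80/parabens vehicle, 2 mL/kg. Synacthen 14.5 µg/kg given i.m. at 1 hr. Plasma compound levels by LC/MS-MS. Average free exposure calculated from AUC0-7hr and corrected for plasma protein binding.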

The nature of data set [3]: Free plasma concentration in cynomolgus monkey at 1 mg/kg. The format is ADME, organism-based, Macaca fascicularis. Particulars: in vivo. The method, boiled down: as §2
Data set [4] can be described thus: AUC (0 to infinity) in Wister-Han rat at 3 mg/kg, po administered as single dose by LC/MS-MS analysis. The format is ADME, organism-based. Set-up: dose 3 mg/kg, route oral, time infinity. The settings on record: Wistar-Han, in vivo. The method, boiled down:
as §1

Data set [5] is described as follows: Free plasma concentration in cynomolgus monkey at 10 mg/kg. In kind it is ADME, organism-based, Macaca fascicularis. Particulars: in vivo. The method, boiled down: as §2
A short description of data set [6]: Plasma clearance in iv dosed cynomolgus monkey. In kind it is ADME, organism-based, Macaca fascicularis.
A short description of data set [7]: Intrinsic clearance in rat hepatocytes. The format is ADME, cell-based, Hepatocyte. The settings on record: read-out: CLH.
Data set [8] is described as follows: Permeability of the compound measured at 18 hrs by PAMPA. The format is ADME. The settings on record: read-out: permeability. The method, boiled down: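 PAMPA sandwich format. Donor: compound diluted to 150 μM (DMSO <2%) in 0.05 M MOPSO pH 6.5 with 0.5% glycocholic acid. Acceptor: 0.05 M MOPSO pH 6.5. Membrane of 10% egg lecithin with 0.5% cholesterol in dodecane. Donor measured at start; acceptor and donor measured at ~18 hr.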
(In PAMPA a lipid-coated filter parts donor from acceptor wells.)

Another data set has as its system Cynomolgus monkey. Put plainly: In vivo inhibition of CYP11B2 in cynomolgus monkey assessed as reduction in ACTH-induced 11-deoxycorticosterone at 0.01 to 10 mg/kg, po preincubated for 1 hr followed by ACTH challenge and measured after 60 mins by LC/MS-MS analysis. The format is functional, organism-based. Particulars: Macaca fascicularis. The method, boiled down:
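Cynomolgus monkeys preselected as Synacthen responders (at least 2-fold rise in aldosterone, cortisol and corticosterone). Two animals per group. Oral vehicle or compound at 0.01–10 mg/kg in hydroxyethylcellulose/polysorbate 80/paraben suspension (2 mL/kg) at T=0, then 14.5 µg/kg Synacthen i.m. at 1 hr. EDTA blood drawn from -5 min to 24 h. Plasma steroids measured by LC/MS-MS; data shown 60 min after challenge.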

The nature of data set [9]: Free plasma concentration in cynomolgus monkey at 0.1 mg/kg. The settings on record: in vivo. The format is ADME, organism-based, Macaca fascicularis. The method, boiled down:
as §2

The source made the active and inactive calls. The calls are words filed in the database; no cut-off is given here.

The AUC(0-inf) is the area under the concentration-time curve extrapolated to infinity. The clearance is a measure of how efficiently the substance is removed, as volume per time. In turn, `CCS(=O)(=O)N1CC(Oc2cncc(N3C(=O)c4ccc(Cl)cc4C3(C)C)c2)C1` showed an AUC/dose in data set [1] of 2123 kg·ng·h/mL/mg. For the same molecule, the “Cp(f)” value in [2] is 0.075 ng/mL; in data set [3], 10.3 ng/mL; in [5] it was 86.46 ng/mL; in [9], 0.825 ng/mL. Further, the area under the curve AUC(0-inf) in data set [4] came out at 6370 ng·h/mL. In data set [6], this molecule returned a clearance of 4.6 mL/min/kg. Further, in [7], the CLint scaled stood at 26.7 mL/min/kg. The Papp at 18 h in data set [8] is 4.17 ×10⁻⁶ cm/s. Besides, the inhibition result with Cynomolgus monkey is “inactive”.
